# Laboratory results from PMC7261373 (Journal of medicinal chemistry, 2019).
# Columns and labels:
# ERα [1] = target: T1, ERα (Homo sapiens, UniProt P03372); experiment: ER in-cell western; format: cell-based; settings: MCF7:WS8, 24 h treatment
# T1 sequence (P03372 1-595): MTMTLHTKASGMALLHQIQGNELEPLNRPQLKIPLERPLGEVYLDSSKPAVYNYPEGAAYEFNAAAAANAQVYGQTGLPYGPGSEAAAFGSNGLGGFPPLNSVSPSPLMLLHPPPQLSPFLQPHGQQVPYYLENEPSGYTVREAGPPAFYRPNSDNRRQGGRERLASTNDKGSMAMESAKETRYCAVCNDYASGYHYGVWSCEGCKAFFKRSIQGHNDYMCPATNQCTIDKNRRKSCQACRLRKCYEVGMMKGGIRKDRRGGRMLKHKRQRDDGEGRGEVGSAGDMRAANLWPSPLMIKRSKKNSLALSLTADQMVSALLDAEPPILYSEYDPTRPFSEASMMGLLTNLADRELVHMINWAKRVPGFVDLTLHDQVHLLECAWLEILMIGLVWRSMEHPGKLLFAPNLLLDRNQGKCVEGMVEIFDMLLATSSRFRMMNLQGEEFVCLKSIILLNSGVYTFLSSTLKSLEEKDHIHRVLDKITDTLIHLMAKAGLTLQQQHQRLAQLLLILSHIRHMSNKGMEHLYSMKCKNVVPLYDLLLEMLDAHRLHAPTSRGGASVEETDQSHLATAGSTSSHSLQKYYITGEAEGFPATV
# How it was run: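 MCF7:WS8 cells were stripped for 2 days (phenol red-free medium, stripped FBS), plated at 2.5 × 10^4 cells/well, grown 48 h, then treated 24 h. They were fixed and stained with anti-ERα (H10) by the in-cell western protocol. The IRDye 800CW signal was normalized to CellTag 700 stain.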
# MCF7:5C cells = experiment: DNA content assay, 2D growth inhibition of MCF7:5C cells; format: cell-based; settings: for growth inhibition, result in words: 2D culture
# How it was run: (§1)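 Cells were seeded at 5000/well in 96-well plates and treated with 0.01% (v/v) DMSO vehicle or serially diluted test compound. MCF7:WS8 cells were estrogen-stripped for 2 days beforehand (phenol red-free RPMI-1640, stripped FBS) and read on day 5. MCF7:5C cells, kept in phenol red-free RPMI-1640 with charcoal:dextran-stripped FBS, were read on day 7. Lysis was at −80 °C overnight, then Hoechst 33258 fluorescence was measured in TNE buffer. Data were normalized to vehicle and no cells, from ≥3 biological and analytical replicates.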
# [2] = Preliminary PK screen, plasma and brain concentrations by LC-MS/MS; format: in vivo, C57BL/6 mice; settings: for concentration in the brain: 0.5 and 2 h, 100 mg/kg oral
# MCF7:TAM1 spheroids = experiment: Spheroid growth assay; format: cell-based; settings: 10 nM, 14 days, ATP content
# How it was run: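 MCF7:TAM1 cells, maintained in phenol red-free stripped RPMI-1640 containing 1 μM of the selecting antiestrogen, were plated at 1000–1500 cells/well in ultra-low-attachment round-bottom plates. Spheroids grew untreated for 1–3 days. Half the medium was then replaced with 2× treatment medium, and 1× treatment was repeated every 2–3 days over 14 days; vehicle was 0.01% DMSO. Viability was read by CellTiter-Glo 3D luminescence, normalized to vehicle (1.0) and background (0.0). Three biological and analytical replicates were run, analysed by one-way ANOVA versus vehicle.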
# ERE-luciferase = format: cell-based; settings: MCF7:WS8, in competition with 1 nM E2
# How it was run: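 MCF7:WS8 cells were grown 3 days in phenol red-free RPMI-1640 with stripped FBS, plated at 1 × 10^5 cells/well, and held 24 h. They were then co-transfected for 6 h (Lipofectamine 2000, Opti-MEM) with pERE-luciferase (three Xenopus vitellogenin A2 EREs driving firefly luciferase) and pRL-TK Renilla. Cells were treated with test compound plus 1 nM E2 for 18 h before dual-luciferase readout.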
# MCF7:WS8 cells = experiment: DNA content assay, 2D growth inhibition of MCF7:WS8 cells; format: cell-based; settings: for growth inhibition, result in words: MCF7:WS8, 2D culture
# How it was run: as §1
# Full PK analysis of 37d = format: in vivo, CD-1 mice; settings: CD-1, mouse, plasma, po, 50 mg/kg
# How it was run: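 Test compound was given orally at 50 mg/kg as a solution in water and 10% SBE-β-CD/PEG-400 (9:1 v/v). Plasma was sampled at 10 time points. Samples were diluted in 50% acetonitrile, with working standards serially diluted in 50% acetonitrile in water, and quantified by LC-MS/MS.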
# ERα [3] = target: T1, ERα; experiment: ER western assay with proteasomal inhibitor MG-132 in MCF7:WS8 cells; format: cell-based; settings: MCF7:WS8, 10 nM, MG-132 1 μM, western blot
# [4] = system: T47D:WT, T47D:TYS (Y537S) and T47D:TDG (D538G) cells; experiment: Spheroid growth assay; format: cell-based; settings: 10 nM, 11 days treatment
smiles,measurement,setting,value
"Cc1ccccc1C(=O)c1sc2cc(O)ccc2c1Oc1ccc(OCCN2CCC2)cc1 [30a, (3-(4-(2-(Azetidin-1-yl)ethoxy)phenoxy)-6-hydroxybenzo[b]-thiophen-2-yl)(o-tolyl)methanone]","ERα degradation by ICW, result in words",ERα [1],reduced efficacy
same,"growth inhibition, result in words",MCF7:5C cells,significantly reduced efficacy
"Cc1cc(F)cc(C)c1C(=O)c1sc2cc(O)ccc2c1Oc1ccc(OCCN2CC(CF)C2)cc1 [30f, (4-Fluoro-2,6-dimethylphenyl)(3-(4-(2-(3-(fluoromethyl)azetidin-1-yl)ethoxy)phenoxy)-6-hydroxybenzo[b]thiophen-2-yl)-methanone]",concentration in the brain,[2],600 to 750 nM
same,"inhibition of spheroid growth, in words",MCF7:TAM1 spheroids,greater efficacy
"O=C(c1ccc(O)cc1)c1sc2cc(O)ccc2c1Oc1ccc(OCCN2CC(CF)C2)cc1 [30g, (3-(4-(2-(3-(Fluoromethyl)azetidin-1-yl)ethoxy)phenoxy)-6-hydroxybenzo[b]thiophen-2-yl)(4-hydroxyphenyl)methanone]","growth inhibition, result in words",MCF7:5C cells,lost efficacy
"Cc1cc(O)ccc1C(=O)c1sc2cc(O)ccc2c1Oc1ccc(OCCN2CC(CF)C2)cc1 [30h, (3-(4-(2-(3-(Fluoromethyl)azetidin-1-yl)ethoxy)phenoxy)-6-hydroxybenzo[b]thiophen-2-yl)(4-hydroxy-2-methylphenyl)-methanone]","ERα degradation by ICW, result in words",ERα [1],reduced efficacy
same,"antagonism of ERE-luciferase induction by E2, potency in words",ERE-luciferase,lower potency
"Cc1ccccc1C(=O)c1sc2cc(O)ccc2c1Oc1ccc(OCCN2CC[C@@H](CF)C2)cc1 [30l, (R)-(3-(4-(2-(3-(Fluoromethyl)pyrrolidin-1-yl)ethoxy)phenoxy)-6-hydroxybenzo[b]thiophen-2-yl)(o-tolyl)methanone]","growth inhibition, result in words",MCF7:5C cells,superior potency and efficacy to 2
same,"growth inhibition, result in words",MCF7:WS8 cells,superior potency and efficacy to 2
"Cc1cc(F)cc(C)c1C(=O)c1sc2cc(O)ccc2c1Oc1ccc(OCCN2CC[C@@H](CF)C2)cc1 [30m, (R)-(4-Fluoro-2,6-dimethylphenyl)(3-(4-(2-(3-(fluoromethyl)-pyrrolidin-1-yl)ethoxy)phenoxy)-6-hydroxybenzo[b]thiophen-2-yl)-methanone]","antagonism of ERE-luciferase induction by E2, potency in words",ERE-luciferase,lower potency
"Cc1cc(F)cc(C)c1C(=O)c1sc2cc(O)ccc2c1Oc1ccc(OCCN2CC[C@H](CF)C2)cc1 [30n, (S)-(4-Fluoro-2,6-dimethylphenyl)(3-(4-(2-(3-(fluoromethyl)-pyrrolidin-1-yl)ethoxy)phenoxy)-6-hydroxybenzo[b]thiophen-2-yl)-methanone]","ERα degradation by ICW, result in words",ERα [1],reduced efficacy
"Cc1ccccc1C(=O)c1sc2cc(O)ccc2c1Oc1ccc(OCCN2CCCCC2)cc1 [30o, (6-Hydroxy-3-(4-(2-(piperidin-1-yl)ethoxy)phenoxy)benzo[b]-thiophen-2-yl)(o-tolyl) Methanone]","ERα degradation by ICW, result in words",ERα [1],did not induce ER degradation
same,"growth inhibition, result in words",MCF7:5C cells,did not inhibit growth
"Cc1cc(F)cc(C)c1C(=O)c1sc2cc(O)ccc2c1Oc1ccc(OC2CN(CCCF)C2)cc1 [37d, (4-Fluoro-2,6-dimethylphenyl)(3-(4-((1-(3-fluoropropyl)azetidin-3-yl)oxy)phenoxy)-6-hydroxybenzo[b]thiophen-2-yl)methanone]",concentration in the brain,[2],exceeded 1 μM
same,"inhibition of spheroid growth, in words",MCF7:TAM1 spheroids,greater efficacy
same,half-life,Full PK analysis of 37d,4.5 h
same,"proteasome dependence of ERα degradation, in words",ERα [3],coadministration of a proteasome inhibitor blocked the actions
same,"efficacy in T47D spheroids, in words",[4],"equally as effective as the SERDs, fulvestrant (2) and GDC-0927 (3b), and as the SERM 1b"
"Cc1cc(F)cc(C)c1C(=O)c1sc2cc(O)ccc2c1Oc1ccc(OC2CN(C3CC3)C2)cc1 [37f, (3-(4-((1-Cyclopropylazetidin-3-yl)oxy)phenoxy)-6-hydroxybenzo[b]thiophen-2-yl)(4-fluoro-2,6-dimethylphenyl)-methanone]","ERα degradation by ICW, result in words",ERα [1],low efficacy
same,"growth inhibition, result in words",MCF7:5C cells,loss of efficacy
same,"growth inhibition, result in words",MCF7:WS8 cells,potent and effective
same,"antagonism of ERE-luciferase induction by E2, potency in words",ERE-luciferase,lower potency
"C[C@]12CC[C@@H]3c4ccc(O)cc4C[C@@H](CCCCCCCCC[S+]([O-])CCCC(F)(F)C(F)(F)F)[C@H]3[C@@H]1CC[C@@H]2O (stereo partly drawn) [compound 2, fulvestrant, reference compound]","concentration in the brain, in words","[2]; 30 min, s.c.",below the limit of quantification
same,"inhibition of spheroid growth, in words",MCF7:TAM1 spheroids,greater efficacy
same,IC50,"MCF7:5C cells; 144 h, read-out: pIC50, inhibition of cell growth (converted)",0.631 to 1.58 nM
same,IC50,"MCF7:WS8 cells; MCF7:WS8, 96 h, read-out: pIC50, inhibition of cell growth (converted)",0.631 to 1.58 nM
"O=C(c1ccc(OCCN2CCCCC2)cc1)c1c(-c2ccc(O)cc2)sc2cc(O)ccc12 [compound 6, raloxifene, reference compound]","growth inhibition, result in words",MCF7:5C cells,cross-resistant
